One data set has as its target Cannabinoid receptor 1 (Rattus norvegicus, UniProt P20272). Nature of the data set: Displacement of [3H]CP-55940 from CB1 receptor in Sprague-Dawley rat cerebellar membrane. Further details: species or system Cerebellum. In a few lines:
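Pelleted membranes were incubated with 3 nM [3H]CP55,940, 0.5% fatty-acid-free BSA and a range of ligand concentrations for 1 h at 30 °C. Bound ligand was filtered on PEI-soaked GF/B and counted by scintillation; IC50 reported.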
(Loss of bound radioactivity is the signal in a displacement assay; it reports binding, not function.)

In the next data set the target is Cannabinoid receptor 2 (Homo sapiens, UniProt P34972). Nature of the data set: Displacement of [3H]WIN-552122 from human CB2 receptor expressed in CHOK1 cells. The format is cell-based, CHO-K1. A digest of the protocol:
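Membranes came from CHO K-1 cells transfected with human CB2 and were prepared in TME buffer (pH 7.4) with centrifugation at 48,000g. Competition used 3 nM [3H]WIN55,212-2 in TME with 0.5% fatty-acid-free BSA across a range of ligand concentrations, 1 h at 30 °C.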

Data set [1] can be described thus: Selectivity ratio of IC50 for human CB2 to IC50 for rat CB1. In a few lines:
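Competitive radioligand binding in TME buffer (50 mM Tris–HCl, 1 mM EDTA, 3 mM MgCl2, pH 7.4) with 0.5% fatty-acid-free BSA, 1 h at 30 °C. rCB1 used male Sprague-Dawley rat cerebellar membranes with 3 nM [3H]CP55,940. hCB2 used membranes from CHO K-1 cells transfected with human CB2, with 3 nM [3H]WIN55,212-2. Bound ligand was filtered and counted by scintillation. Ratio = hCB2 IC50 / rCB1 IC50.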

Data set [2] can be described thus: Cmax in rat at 5 mg/kg, po after 1.3 hrs. It counts as ADME, organism-based. Also on record: dose 5 mg/kg, route oral. The following applies: in vivo.
A short description of data set [3]: Elimination half life in rat at 5 mg/kg, po. Further details: dose 5 mg/kg, route oral. As to conditions: in vivo, read-out: beta t1/2 (converted). It counts as ADME, organism-based.
Data set [4] is described as follows: Oral bioavailability in rat at 5 mg/kg. As to conditions: in vivo. It counts as ADME, organism-based.
For data set [5], the target named is Cannabinoid receptor 1 (Homo sapiens) (UniProt P21554). Nature of the data set: Binding affinity to human CB1 receptor expressed in CHO cells by luciferase reporter gene assay. On the technique in general: Reporter assays use an easily measured gene product as a stand-in for the process of interest.
The next data set has as its system Rattus norvegicus. Briefly: Systemic clearance in rat at 5 mg/kg, po. The format is ADME, organism-based. Also on record: dose 5 mg/kg, route oral. As to conditions: in vivo.

Chain of Cannabinoid receptor 1 (P20272 whole entry): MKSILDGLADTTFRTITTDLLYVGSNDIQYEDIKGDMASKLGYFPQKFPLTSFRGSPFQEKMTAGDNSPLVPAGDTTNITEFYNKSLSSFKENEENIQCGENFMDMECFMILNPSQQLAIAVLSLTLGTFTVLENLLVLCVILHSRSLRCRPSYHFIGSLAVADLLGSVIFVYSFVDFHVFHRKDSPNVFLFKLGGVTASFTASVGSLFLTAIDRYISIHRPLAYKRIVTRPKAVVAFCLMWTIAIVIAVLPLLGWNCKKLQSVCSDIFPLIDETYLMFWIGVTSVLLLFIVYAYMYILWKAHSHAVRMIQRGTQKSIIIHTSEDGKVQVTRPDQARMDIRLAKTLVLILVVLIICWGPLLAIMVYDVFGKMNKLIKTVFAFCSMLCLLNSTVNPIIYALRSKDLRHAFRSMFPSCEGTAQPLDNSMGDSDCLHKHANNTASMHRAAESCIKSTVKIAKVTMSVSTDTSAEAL
Chain of Cannabinoid receptor 2 (P34972 whole entry): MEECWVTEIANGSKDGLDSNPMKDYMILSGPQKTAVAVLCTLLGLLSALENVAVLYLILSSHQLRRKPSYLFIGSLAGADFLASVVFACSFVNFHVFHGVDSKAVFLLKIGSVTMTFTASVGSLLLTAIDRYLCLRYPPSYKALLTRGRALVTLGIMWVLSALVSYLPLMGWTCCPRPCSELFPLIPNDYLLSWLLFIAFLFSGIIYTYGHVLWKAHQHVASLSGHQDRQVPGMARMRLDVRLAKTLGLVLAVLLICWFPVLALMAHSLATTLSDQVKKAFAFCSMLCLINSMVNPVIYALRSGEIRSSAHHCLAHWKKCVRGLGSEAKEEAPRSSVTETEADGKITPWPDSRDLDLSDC
Chain of Cannabinoid receptor 1 (Homo sapiens) (P21554 whole entry, looked up): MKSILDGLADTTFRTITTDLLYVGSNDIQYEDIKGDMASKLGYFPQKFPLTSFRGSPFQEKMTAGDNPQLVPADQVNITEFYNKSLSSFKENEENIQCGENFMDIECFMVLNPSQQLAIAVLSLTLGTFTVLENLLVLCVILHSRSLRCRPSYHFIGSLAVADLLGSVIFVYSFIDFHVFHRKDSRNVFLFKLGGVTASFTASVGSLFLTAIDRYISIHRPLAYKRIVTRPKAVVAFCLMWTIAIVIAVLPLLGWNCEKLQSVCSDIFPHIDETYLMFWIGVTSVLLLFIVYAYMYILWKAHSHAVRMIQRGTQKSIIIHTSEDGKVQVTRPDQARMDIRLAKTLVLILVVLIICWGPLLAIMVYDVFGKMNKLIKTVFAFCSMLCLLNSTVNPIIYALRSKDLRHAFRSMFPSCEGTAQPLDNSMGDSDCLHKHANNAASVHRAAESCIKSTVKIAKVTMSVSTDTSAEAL

Turning to `Cc1nnc(-c2c(-c3nnc(C4(C(F)(F)F)CC4)s3)nn(-c3ccc(Cl)cc3Cl)c2-c2ccc(Br)cc2)o1`, the half-inhibitory concentration (IC50) (as a rule, the concentration that gives 50% inhibition) on Cannabinoid receptor 1 was 4.86 nM.

Regarding `Cc1nnc(-c2c(-c3nnc(C(C)(C)C)s3)nn(-c3ccc(Cl)cc3Cl)c2-c2ccc(Br)cc2)s1`, the 50% inhibitory concentration (IC50) came out at 427 nM at Cannabinoid receptor 2 and 2.56 nM on Cannabinoid receptor 1. In addition, in data set [1], the Ratio IC50 was 167.

Turning to `Cc1nnc(-c2c(-c3nnc(C4(c5ccc(Cl)cc5)CC4)o3)nn(-c3ccc(Cl)cc3Cl)c2-c2ccc(Cl)cc2)s1`, the IC50 on Cannabinoid receptor 1 came to 10.3 nM. This lies in the double-digit nanomolar range.

`Cc1nnc(-c2c(-c3nnc(C(C)(C)C)o3)nn(-c3ccc(Cl)cc3Cl)c2-c2ccc(Cl)cc2)s1` gave an IC50 on Cannabinoid receptor 1 of 2.83 nM. This IC50 is about 3.6-fold lower than that of the molecule before.

`Cc1nnc(-c2c(-c3nnc(C4(C(F)(F)F)CC4)o3)nn(-c3ccc(Cl)cc3Cl)c2-c2ccc(Cl)cc2)o1` registered an IC50 at Cannabinoid receptor 1 of 14.7 nM. Against the preceding molecule, the IC50 is about 5.2-fold higher.

Molecule `Cc1nnc(-c2c(-c3nnc(C4(C(F)(F)F)CC4)o3)nn(-c3ccc(Cl)cc3Cl)c2-c2ccc(Cl)cc2)s1` returned a concentration for half-maximal inhibition (IC50) on Cannabinoid receptor 1 of 4.14 nM.

`Cc1nnc(-c2c(-c3nnc(C(C)(C)C)s3)nn(-c3ccc(Cl)cc3Cl)c2-c2ccc(Br)cc2)o1` came in with a 50% inhibitory concentration (IC50) at Cannabinoid receptor 1 of 4.93 nM.

The molecule `Cc1nnc(-c2c(-c3nnc(C4(C(F)(F)F)CC4)o3)nn(-c3ccc(Cl)cc3Cl)c2-c2ccc(Br)cc2)o1` had an IC50 on Cannabinoid receptor 1 of 4.7 nM.

`Cc1nnc(-c2c(-c3nnc(C4(c5ccc(Cl)cc5)CC4)s3)nn(-c3ccc(Cl)cc3Cl)c2-c2ccc(Cl)cc2)s1` displayed an IC50 on Cannabinoid receptor 1 of 3.03 nM.

`Cc1nnc(-c2c(-c3nnc(C4(c5ccc(Cl)cc5)CC4)s3)nn(-c3ccc(Cl)cc3Cl)c2-c2ccc(Br)cc2)o1` yielded an IC50 at Cannabinoid receptor 1 of 4.44 nM.

On to `Cc1nnc(-c2c(-c3nnc(C4(c5ccc(Cl)cc5)CC4)s3)nn(-c3ccc(Cl)cc3Cl)c2-c2ccc(Br)cc2)s1`, for which the 50% inhibitory concentration (IC50) was over 10000 nM at Cannabinoid receptor 2 and 3.7 nM on Cannabinoid receptor 1. Further, the Ratio IC50 in data set [1] was over 2700.

Turning to `Cc1nnc(-c2c(-c3nnc(C(C)(C)C)o3)nn(-c3ccc(Cl)cc3Cl)c2-c2ccc(Br)cc2)s1`, the IC50 at Cannabinoid receptor 1 stood at 3.69 nM. In other words, the single-digit nanomolar range.

In the case of `Cc1nnc(-c2c(-c3nnc(C4(c5ccc(Cl)cc5)CC4)s3)nn(-c3ccc(Cl)cc3Cl)c2-c2ccc(Cl)cc2)o1`, the IC50 on Cannabinoid receptor 1 came out at 3.23 nM. The IC50 values of the last two molecules are within 1.5-fold of each other.

`Cc1nnc(-c2c(-c3nnc(C4(c5ccc(Cl)cc5)CC4)o3)nn(-c3ccc(Cl)cc3Cl)c2-c2ccc(Cl)cc2)o1` displayed an IC50 at Cannabinoid receptor 1 of 3.93 nM. The IC50 values of the last two molecules are within 1.5-fold of each other.

On to `Cc1nnc(-c2c(-c3nnc(C4(C(F)(F)F)CC4)s3)nn(-c3ccc(Cl)cc3Cl)c2-c2ccc(Cl)cc2)s1`, for which, on Cannabinoid receptor 1, the half-inhibitory concentration (IC50) came out at 7.39 nM.

In the case of `Cc1nnc(-c2c(-c3nnc(C4(c5ccc(Cl)cc5)CC4)o3)nn(-c3ccc(Cl)cc3Cl)c2-c2ccc(Br)cc2)s1`, the half-inhibitory concentration (IC50) on Cannabinoid receptor 1 worked out at 2.13 nM.

Take `Cc1nnc(-c2c(-c3nnc(C4(C(F)(F)F)CC4)s3)nn(-c3ccc(Cl)cc3Cl)c2-c2ccc(Cl)cc2)o1`: the half-inhibitory concentration (IC50) at Cannabinoid receptor 1 turned out to be 26.9 nM.

Take `Cc1nnc(-c2c(-c3nnc(C4(C(F)(F)F)CC4)o3)nn(-c3ccc(Cl)cc3Cl)c2-c2ccc(Br)cc2)s1`: the Cmax – broadly, the highest concentration seen after dosing – in data set [2] was determined as 30 ng/mL. In addition, the half-life in data set [3] is 18.4 h. The bioavailability – broadly, dose-corrected exposure relative to a reference, in per cent – in data set [4] came out at 7.2%. In addition, the IC50 at Cannabinoid receptor 2 was 245 nM; in data set [5], 38.5 nM; at Cannabinoid receptor 1, 1.72 nM. Moreover, in the data set on Rattus norvegicus, the clearance was determined as 12.6 mL/min/kg. Also, the Ratio IC50 in data set [1] is 142.

With `Cc1nnc(-c2c(-c3nnc(C(C)(C)C)o3)nn(-c3ccc(Cl)cc3Cl)c2-c2ccc(Br)cc2)o1`, the IC50 on Cannabinoid receptor 2 was 414 nM; at Cannabinoid receptor 1, 2.56 nM. Moreover, the Ratio IC50 in data set [1] was determined as 162.

On Cannabinoid receptor 1, `Cc1nnc(-c2c(-c3nnc(C4(C(F)(F)F)CC4)s3)nn(-c3ccc(Cl)cc3Cl)c2-c2ccc(Br)cc2)s1` registered an IC50 of 4.21 nM.

The molecule `Cc1nnc(-c2c(-c3nnc(C4(c5ccc(Cl)cc5)CC4)o3)nn(-c3ccc(Cl)cc3Cl)c2-c2ccc(Br)cc2)o1` came in with a concentration for half-maximal inhibition (IC50) on Cannabinoid receptor 1 of 4.91 nM.

At Cannabinoid receptor 1, `Cc1nnc(-c2c(-c3nnc(C(C)(C)C)o3)nn(-c3ccc(Cl)cc3Cl)c2-c2ccc(Cl)cc2)o1` showed a half-inhibitory concentration (IC50) of 6.47 nM.

Values taken from ChEMBL document CHEMBL1156125, “Pentacycle derivatives as cannabinoid CB1 receptor ligands” (Bioorg Med Chem Lett, 2009).
